Published values pooled from the literature.
Compare with care: the assays were run in different laboratories.
Target: Receptor-interacting serine/threonine-protein kinase 2 (RIPK2, Homo sapiens, UniProt O43353)

With CN1CC(Oc2cnc(C#N)cc2-c2ccn3nc(NC(=O)C4CC4)cc3c2)C1 the inhibition was 81% (enzyme activity; inhibitor; 1 µM).
CCc1ccccc1C(=O)Nc1n[nH]c2c(C)c(F)c(C3C(C#N)=C(C)N(C)C(C)=C3C#N)cc12 gave a remaining binding of 100% (cell-free assay; competition with immobilised ligand; 1 µM).
FC(F)c1nc2ccccc2n1-c1nc(N2CCOCC2)nc(N2CCOCC2)n1 has a remaining activity of 89% (enzyme activity; inhibitor; 10 µM).
The inhibition of CCN(CC)CCNC(=O)c1c(C)[nH]c(/C=C2\C(=O)Nc3ccc(F)cc32)c1C is reported as -10% (enzyme activity; inhibitor; 0.3 µM).
CNCc1ccc(-c2cc(-c3nc(-c4ccc(S(=O)(=O)C(C)C)cc4)cnc3N)on2)cc1 gave an inhibition of 6% (enzyme activity; inhibitor; 0.4 µM).
With CC(C)(C)c1nc2c(s1)c1nc(N)ncc1c1ccc(NS(=O)(=O)c3c(F)cccc3F)c(F)c12 the remaining activity was 70% (enzyme activity; inhibitor; radiometric; 1 µM).
For Cc1ccc(NC(=O)c2ccc(C)c(C(F)(F)F)c2)cc1C#Cc1nn(C2CCC(O)CC2)c2ncnc(N)c12 (stereo not shown), the remaining signal was 21% (cell-free assay; 10 µM).
Cc1ccc(C(=O)NCc2ccsc2)cc1C#Cc1cn(C(C)C)c2ncnc(N)c12 gave an activity vs control of 14% (enzyme activity; inhibitor; 1 µM).
With Cn1cnc(Br)c1C1=CN(c2ncnc3[nH]cnc23)CCS1 the inhibition was 16.6% (enzyme activity; inhibitor; radiometric; 50 nM).
For COc1ccc2c(c1)O[C@H](c1ccc(OC)c(OC)c1)C[C@@H]2NC(=O)C1(c2ccc3c(c2)OC(F)(F)O3)CC1, the remaining binding was 100% (cell-free assay; competition with immobilised ligand; 1 µM).
CC(C)(O)[C@H]1CC[C@H](Nc2ccc3ncc(-c4cccc(C(F)(F)F)c4)n3n2)CC1 has a remaining activity of 28.1% (enzyme activity; inhibitor; 1 µM).
CCCS(=O)(=O)Nc1ccc(F)c(C(=O)c2c[nH]c3ncc(-c4ccc(Cl)cc4)cc23)c1F has an inhibition of less than 10% (enzyme activity; inhibitor; 1 µM).
For CNC(=O)c1cc(Oc2ccc(NC(=O)Nc3ccc(Cl)c(C(F)(F)F)c3)cc2)ccn1, the remaining signal was 86.2% (cell-free assay; 0.5 µM).
O=C(O)[C@H]1[C@H](Cn2nnc3ccccc3c2=O)CC[C@@H]1C(=O)c1ccc(OCCC2CCOCC2)cc1 has a remaining binding of 100% (cell-free assay; competition with immobilised ligand; 1 µM).
With CNC(=O)c1cc2c(Oc3ccc(NC(=O)C4(C(=O)Nc5ccc(F)cc5)CC4)cc3)ccnc2cc1OC the inhibition was 74% (enzyme activity; inhibitor; radiometric; 1 µM).
The remaining activity of COc1cc(Nc2cnc(C#N)c(O[C@H](C)CN(C)C)n2)ncc1-c1cnn(C)c1 is reported as 71% (enzyme activity; inhibitor; radiometric; 10 µM).
With CN1CCN(c2cnc3c(C4CCN(C(=O)c5ccc(OC(F)(F)F)cc5N)CC4)ncnc3c2)CC1 the remaining binding was 100% (cell-free assay; competition with immobilised ligand; 1 µM).
The remaining activity of O=C(Nc1cnn(-c2csc(C(=O)NC3COC3)c2)c1)Nc1c(F)cccc1Cl is reported as 80.2% (enzyme activity; inhibitor; 5 µM).
The remaining signal of Nc1ncnc2occ(-c3ccc(NC(=O)Nc4cc(C(F)(F)F)ccc4F)cc3)c12 is reported as 4.2% (cell-free assay; inhibitor; 20 µM).
FC(F)(F)Oc1cccc(-c2cnc3ccc(-c4ccncc4)nn23)c1 has an activity vs control of 22% (enzyme activity; inhibitor; radiometric; 5 µM).
For CNCc1ccccc1-c1csc([C@@H](C)Nc2nc(C)nc3cc(OC)c(OC)cc23)c1, the remaining binding was 100% (cell-free assay; competition with immobilised ligand; 1 µM).
The remaining activity of Cc1cnc(NC2CCOCC2)nc1-n1cnc(C(=O)NC(CN)c2cc(F)cc(Cl)c2)c1 (stereo not shown) is reported as 90% (enzyme activity; inhibitor; radiometric; 1 µM).
With C[C@H](NC(=O)c1cnc2n1[C@](C)(Cc1ccc(C#N)cc1)C(=O)N2c1cc(Cl)c(F)c(Cl)c1)C(=O)NC1(c2ccccn2)CC1 the remaining binding was 68% (cell-free assay; competition with immobilised ligand; 1 µM).
N#CCCc1ccc2c(c1)-c1[nH]c3ccc([N+](=O)[O-])cc3c1CC(=O)N2 gave a remaining signal of 21.5% (cell-free assay; 0.5 µM).
COc1cc(-c2cn(C3CCc4ccccc4N(CC(F)(F)F)C3=O)nn2)ccc1-n1ccc(C)n1 (stereo not shown) gave a remaining binding of 93% (cell-free assay; competition with immobilised ligand; 1 µM).
For COc1cc2ncnc(Nc3ccc(Oc4ccccc4)cc3)c2cc1OC, the remaining signal was 55.5% (cell-free assay; 0.5 µM).
CCS(=O)(=O)c1cc2cc(C[C@](O)(CC(C)(C)c3ccc(F)cc3C(N)=O)C(F)(F)F)[nH]c2cn1 has a remaining binding of 67% (cell-free assay; competition with immobilised ligand; 1 µM).
For Cc1ccc(Nc2nccc(N(C)c3ccc4c(C)n(C)nc4c3)n2)cc1S(N)(=O)=O, the remaining activity was 68.2% (enzyme activity; inhibitor; 0.5 µM).
